# Measurements published in ChEMBL document CHEMBL1671691 (Antimicrob Agents Chemother, 2010).
# Tests used:
# Influenza A virus [1] = assay: microbe, parasite or virus in culture; conditions: (A/Ecuador/5179/2008(H1N1)), MDCK, 72 h
# Influenza A virus [2] = assay: Antiviral activity against sInfluenza A virus (A/California/04/2009(H1N1))infected in MDCK cells from ATCC assessed as log reduction in viral titer at 14.2 uM after 24 hrs by immunofluorescent assay; assay type: functional
# Method in brief: (§1)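 MDCK cells (ATCC or Mill Hill) infected with 2009 pandemic H1N1 at MOI ~0.01, 1 h adsorption at 4°C, washed. DMEM with 2 μg/ml TPCK-trypsin plus drug for 24 h at 37°C. Supernatants titrated on MDCK cells by focus formation: methanol/acetic acid fixation, anti-nucleoprotein MAbs, FITC secondary, foci counted. Titre as log10 FFU per 100 μl; detection limit <10 FFU; quadruplicate wells.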
# Influenza A virus [3] = assay: Antiviral activity against Influenza A virus (A/Illinois/10/2009(H1N1)) infected in MDCK cells from Mill Hill assessed as log reduction in viral titer at 128 uM after 24 hrs by immunofluorescent assay; assay type: functional
# Method in brief: (§2)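 Yield reduction in MDCK-ATCC or MDCK-Mill Hill cells infected at MOI ∼0.01. Adsorption 1 h at 4°C, washed, then DMEM with 2 μg/ml TPCK-trypsin and drug. At 24 h, supernatants were titrated by immunofluorescent focus assay on MDCK cells with anti-NP monoclonals and FITC secondary. Titres as log10 FFU per 100 μl; detection limit <10 FFU. Quadruplicate, mean ± SD.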
# Influenza A virus [4] = assay: Antiviral activity against sInfluenza A virus (A/Washington/29/2009(H1N1)) infected in MDCK cells from ATCC assessed as log reduction in viral titer at 128 uM after 24 hrs by immunofluorescent assay; assay type: functional, Influenza A virus (A/Washington/29/2009(H1N1))
# Method in brief: as §1
# Influenza A virus [5] = assay: Antiviral activity against Influenza A virus (A/California/04/2009(H1N1)) infected in MDCK cells from Mill Hill assessed as log reduction in viral titer at 1.6 uM after 24 hrs by immunofluorescent assay; assay type: functional
# Method in brief: as §2
# Influenza A virus [6] = assay: microbe, parasite or virus in culture; conditions: MDCK, 72 h
# Influenza A virus [7] = assay: Antiviral activity against Influenza A virus (A/Washington/29/2009(H1N1)) infected in MDCK cells from Mill Hill assessed as log reduction in viral titer at 128 uM after 24 hrs by immunofluorescent assay; assay type: functional
# Method in brief: as §2
# Influenza A virus [8] = assay: Antiviral activity against Influenza A virus (A/California/04/2009(H1N1)) infected in MDCK cells from Mill Hill assessed as log reduction in viral titer at 128 uM after 24 hrs by immunofluorescent assay; assay type: functional
# Method in brief: as §2
# Influenza A virus [9] = assay: Antiviral activity against sInfluenza A virus (A/Washington/29/2009(H1N1)) infected in MDCK cells from ATCC assessed as log reduction in viral titer at 42.7 uM after 24 hrs by immunofluorescent assay; assay type: functional, Influenza A virus (A/Washington/29/2009(H1N1))
# Method in brief: as §1
# Influenza A virus [10] = assay: Antiviral activity against Influenza A virus (A/Illinois/10/2009(H1N1)) infected in MDCK cells from ATCC assessed as log reduction in viral titer at 14.2 uM after 24 hrs by immunofluorescent assay; assay type: functional
# Method in brief: as §2
# Influenza A virus [11] = assay: Antiviral activity against Influenza A virus (A/Mexico/4604/2009(H1N1)) infected in MDCK cells from Mill Hill assessed as log reduction in viral titer at 1.6 uM after 24 hrs by immunofluorescent assay; assay type: functional
# Method in brief: as §2
# Influenza A virus [12] = assay: Antiviral activity against Influenza A virus (A/Mexico/4604/2009(H1N1)) infected in MDCK cells from ATCC assessed as log reduction in viral titer at 14.2 uM after 24 hrs by immunofluorescent assay; assay type: functional
# Method in brief: as §2
# Influenza A virus [13] = assay: Antiviral activity against Influenza A virus (A/Mexico/4604/2009(H1N1)) infected in MDCK cells from ATCC assessed as log reduction in viral titer at 42.7 uM after 24 hrs by immunofluorescent assay; assay type: functional
# Method in brief: as §2
# Influenza A virus [14] = assay: Antiviral activity against Influenza A virus (A/Illinois/10/2009(H1N1)) infected in MDCK cells from Mill Hill assessed as log reduction in viral titer at 14.2 uM after 24 hrs by immunofluorescent assay; assay type: functional
# Method in brief: as §2
# Influenza A virus [15] = assay: Antiviral activity against Influenza A virus (A/Mexico/4604/2009(H1N1)) infected in MDCK cells from ATCC assessed as log reduction in viral titer at 4.7 uM after 24 hrs by immunofluorescent assay; assay type: functional
# Method in brief: as §2
# Influenza A virus [16] = assay: Antiviral activity against sInfluenza A virus (A/California/04/2009(H1N1)) infected in MDCK cells from Mill Hill assessed as log reduction in viral titer at 42.7 uM after 24 hrs by immunofluorescent assay; assay type: functional
# Method in brief: as §1
# Influenza A virus [17] = assay: microbe, parasite or virus in culture; conditions: (A/duck/Vietnam/NCVD93/2007 clade 2.3.4 (H5N1)), MDCK, 72 h
# Influenza A virus [18] = assay: microbe, parasite or virus in culture; conditions: (A/Swine/South Dakota/03/2008(H1N1)), MDCK, 72 h
# Influenza A virus [19] = assay: Antiviral activity against Influenza A virus (A/Mexico/4604/2009(H1N1)) infected in MDCK cells from ATCC assessed as log reduction in viral titer at 128 uM after 24 hrs by immunofluorescent assay; assay type: functional
# Method in brief: as §2
# Influenza A virus [20] = assay: Antiviral activity against Influenza A virus (A/Mexico/4604/2009(H1N1)) infected in MDCK cells from ATCC assessed as log reduction in viral titer at 1.6 uM after 24 hrs by immunofluorescent assay; assay type: functional
# Method in brief: as §2
# Influenza A virus [21] = assay: Antiviral activity against sInfluenza A virus (A/Washington/29/2009(H1N1)) infected in MDCK cells from ATCC assessed as log reduction in viral titer at 4.7 uM after 24 hrs by immunofluorescent assay; assay type: functional, Influenza A virus (A/Washington/29/2009(H1N1))
# Method in brief: as §1
# Influenza A virus [22] = assay: Antiviral activity against Influenza A virus (A/Mexico/4604/2009(H1N1)) infected in MDCK cells from ATCC assessed as inhibition of viral replication after 3 days by microscopic analysis using crystal violet stain; assay type: functional
# Method in brief: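 Confluent MDCK-ATCC monolayers infected with virus diluted to give 15–45 plaques/well. Adsorption 1 h at 37°C without drug, then washed. Overlaid with 0.8% agarose in MEM containing drug plus TPCK-trypsin: 3 μg/ml for seasonal viruses, 2 μg/ml for 2009 A(H1N1). Incubated 3 days at 37°C, 5% CO2. Ethanol-fixed, crystal violet-stained, plaques counted. EC50 by curve fit; duplicates on three occasions, mean ± SD.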
# Influenza A virus [23] = assay: microbe, parasite or virus in culture; conditions: (A/turkey/VA/4529/2002 (H7N2)), MDCK, 72 h
# Influenza A virus [24] = assay: Antiviral activity against Influenza A virus (A/Illinois/10/2009(H1N1)) infected in MDCK cells from ATCC assessed as log reduction in viral titer at 4.7 uM after 24 hrs by immunofluorescent assay; assay type: functional
# Method in brief: as §2
smiles,measurement,setting,value
NC(=O)c1nc(F)cnc1O [FAVIPIRAVIR],EC50,Influenza A virus [1],2.48 µM
same,log10FFU,Influenza A virus [2],<1
same,log10FFU,Influenza A virus [3],<1
same,log10FFU,Influenza A virus [4],1
same,log10FFU,Influenza A virus [5],4.1
same,EC50,Influenza A virus [6],0.96 µM
same,log10FFU,Influenza A virus [7],<1
same,log10FFU,Influenza A virus [8],<1
same,log10FFU,Influenza A virus [9],1.8
same,log10FFU,Influenza A virus [10],3.1
same,log10FFU,Influenza A virus [11],6.2
same,log10FFU,Influenza A virus [12],2.4
same,log10FFU,Influenza A virus [13],1.8
same,log10FFU,Influenza A virus [14],1.8
same,log10FFU,Influenza A virus [15],3.5
same,log10FFU,Influenza A virus [16],<1
same,EC50,Influenza A virus [17],1.59 µM
same,EC50,Influenza A virus [18],0.83 µM
same,log10FFU,Influenza A virus [19],<1
same,log10FFU,Influenza A virus [20],4.4
same,log10FFU,Influenza A virus [21],3.9
same,log10FFU,Influenza A virus [22],0.35
same,EC50,Influenza A virus [23],1.53 µM
same,log10FFU,Influenza A virus [24],4.4
